Screens: PubChem, Johns Hopkins Ion Channel Center
Shown are actives, neighbours in structure and some others; about 3.5% of the full set was active somewhere.
MrgX1 allo act = positive allosteric modulators of MrgX1, primary screen, HEK293 cells, Fluo-4 calcium flux; FDSS; hits give high values; B-score at 10 µM; 310,000 compounds, 0.63% hits; AID 588675, 2011;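 active = plate-corrected calcium response at least 3 library SD above typical, normal starting fluorescence, not activating the receptor alone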;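 note: compound read alongside a low EC10 to EC30 dose of BAM8-22 agonist; peak minus trough fluorescence over baseline measured at the second addition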
MrgX1 agonist = agonists of human MrgX1 receptor, primary screen, HEK293 cells, Fluo-4 calcium flux | 310,000 compounds, 0.44% hits | Mas-related G-protein coupled receptor member X1 (Homo sapiens), Q96LB2 | B-score at 10 µM | Fluo-4 calcium fluorescence, agonist mode; hits give high values;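 active = calcium response B-score plate-corrected fluorescence ratio at least 3 library SD, with starting fluorescence B-score inside 5 SD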
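Test system: HEK293 cells stably expressing human MrgX1 receptor; amount: 15,000 cells per well; doses: compound delivered in addition one of three; times: overnight plating before 1 h dye loading; detection: Fluo-4 NW calcium-flux fluorescence, kinetic read; read-out basis: B-scored fluorescence response ratio; controls: positive and negative controls per plate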
MrgX1 antag = antagonists of human MrgX1 receptor, primary screen, HEK293 cells, Fluo-4 calcium flux | AID 588676, 2011 | B-score at 10 µM | 310,000 compounds, 1.3% hits | BAM8-22 antagonism; hits give low values | Mas-related G-protein coupled receptor member X1 (Homo sapiens), Q96LB2;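 active = calcium-response B-score plate-corrected more than 3 library SD below zero, starting fluorescence within 5 deviations, no agonist response on first addition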;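 note: peak minus trough fluorescence over baseline after final BAM8-22 challenge near maximal dose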
RGS4 inh = RGS4 inhibitors, primary screen, cell-based, HEK293 M3R inducible RGS4, calcium flux; Regulator of G-protein signaling 4 (Homo sapiens), P49798; Fluo-4 calcium flux; hits give high values; triggered by carbachol at its EC20; B-score at 10 µM; 310,000 compounds, 0.45% hits;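 active = B-score, a plate-corrected calcium signal, over three deviations above library mean, with baseline fluorescence within five deviations of library mean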;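 note: RGS4 expression induced by doxycycline in cells with stable M3 receptor; B-score is computed from the integrated fluorescence ratio over baseline after carbachol; higher B-score means a larger calcium signal and so more RGS4 inhibition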
Target sequence (P49798 whole entry, looked up): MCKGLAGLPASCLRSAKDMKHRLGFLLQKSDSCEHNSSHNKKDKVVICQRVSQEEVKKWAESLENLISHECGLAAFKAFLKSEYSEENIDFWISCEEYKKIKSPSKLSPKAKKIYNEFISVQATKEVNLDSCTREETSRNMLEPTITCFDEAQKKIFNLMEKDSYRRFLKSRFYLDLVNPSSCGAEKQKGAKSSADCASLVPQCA
RGS4 pot = RGS4 potentiators or activators, primary screen, cell-based, HEK293 M3R inducible RGS4, calcium flux; carbachol calcium flux Fluo4; hits give low values; B-score at 10 µM; 310,000 compounds, 0.92% hits; AID 463111, 2010;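 active = B-score of the integrated calcium signal more than 4 SD below the library mean, with starting fluorescence not abnormally high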;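 note: negative B-score means reduced calcium response which marks RGS4 activation or potentiation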
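Detection: kinetic calcium fluorescence imaging with Fluo4-AM dye, 2 µM / Material: HEK293 cells with stable M3R and inducible RGS4 / Schedule: recording 10 s baseline at 1 Hz, 100 s post-agonist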
RGS4 act valid = reduced carbachol calcium response, RGS4-induced M3R cells, confirmation, RGS4 activator project, cell-based, HEK293 M3R/RGS4 inducible, calcium flux, duplicate; 1,100 compounds, 89% hits; AID 602282, 2012; inhibition, % at 10 µM; carbachol calcium flux Fluo4; shares compounds with RGS4 pot;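 active = inhibition above 3 SD of the buffer control wells, cut at about 41% in these data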;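 note: signal is the integrated peak-minus-minimum Fluo4 fluorescence over baseline ratio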
RGS4 act ctr = activity in cells without induced RGS4 expression | shares compounds with RGS4 pot | HEK293 M3R non-induced RGS4, Fluo4 calcium flux; after carbachol challenge at its EC90 | inhibition, % at 10 µM | 1,100 compounds, 82% hits | AID 602283;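 active = inhibition exceeding 3 SD of buffer-only control wells, cut at about 26% in these data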;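 note: percent drop in integrated peak-minus-baseline over baseline Fluo4 ratio after carbachol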
Numbers without * were called inactive; i = inactive; . = no result shown.

SMILES | MrgX1 allo act | MrgX1 agonist | MrgX1 antag | RGS4 inh | RGS4 pot | RGS4 act valid | RGS4 act ctr
COc1ccc(-c2csc3ncnc(N4CCN(S(=O)(=O)c5cccs5)CC4)c23)cc1 | i | i | i | i | -8.18* | 42.5* | 83.8*
c1ccc2c(c1)CCc1ccccc1C2=C1CCNCC1 | i | i | i | i | -11.5* | 93.5* | 94.3*
CCCn1c2ccccc2c2cnn(CC(=O)NCCCN3CCCC(C)C3)c(=O)c21 (stereo not given) | i | i | i | i | i | . | .
CC1(C)CC(=O)c2c(Cc3ccccc3)n[nH]c2C1 | i | i | i | i | i | . | .
c1ccc(-c2nc(N3CCCCCC3)nc(-n3ccnc3)n2)cc1 | i | i | i | i | -8.65* | 92.5* | 61.3*
CC1CCN(CC(=O)Nc2ccc(S(=O)(=O)N3CCCCC3)cc2)CC1 | i | i | i | i | i | . | .
COc1ccc(OC)c(NC(=O)c2cc(-c3cc(Cl)ccc3O)n[nH]2)c1 | i | i | i | i | i | . | .
O=C(c1ccc2c(c1)OCO2)C1CCCN(C2CCN(CCc3ccccc3)CC2)C1 (stereo not given) | i | i | i | i | -13.2* | 87.0* | 55.3*
c1ccc(COc2ccc(CN3CCN(c4ccccn4)CC3)cc2)cc1 | i | i | i | i | -8.32* | 89.5* | 58.3*
O=C(Nc1ccc(-c2cccc(F)c2)cc1)C1CCCN(Cc2ccccn2)C1 (stereo not given) | i | i | i | i | -8.14* | 50.0* | 29.3*
OCC1(CCOc2ccccc2)CCN(CC2=Cc3cc(Cl)ccc3OC2)CC1 | i | i | i | i | -8.72* | 87.0* | 55.8*
Cc1nc2sc(C)c(C)c2c(=O)o1 | i | i | i | i | -8.48* | 0.0 | 0.0
CC(=O)c1ccc(N2CCN(CC(O)COC(c3ccccc3)c3ccccc3)CC2)cc1 (stereo not given) | i | i | i | i | -7.71* | 61.5* | 83.8*
O=C1C(Cl)=C(N2CCCC2)C(=O)N1c1ccccc1F | i | i | i | i | i | . | .
CC1=NNC(=O)/C1=C\c1cn(-c2ccccc2)nc1-c1ccccc1 | i | i | i | i | -10.8* | 69.5* | 34.3*
O=C1NC(=S)N/C1=C/c1ccc2c(c1)OCO2 | i | i | i | i | i | . | .
CC(C)(C)c1ccc(-n2ncc3c2CCCC3NC(=O)CCCn2cncn2)cc1 (stereo not given) | . | . | . | i | i | . | .
COc1ccc(Br)cc1C(=O)NC(=S)Nc1ccc(CN2CCOCC2)cc1 | i | i | i | i | -9.75* | 92.0* | 87.3*
CC1CN(CCCCOc2cccc(Oc3ccccc3)c2)CC(C)O1 (stereo not given) | i | i | i | i | i | . | .
Cc1nc(N2CCN(c3ccccn3)CC2)c2c(C)c(C(=O)Nc3ccccc3F)sc2n1 | i | i | i | i | -7.82* | 93.5* | 58.8*
CN(C)CCC#CC(O)(c1ccccc1)c1ccccc1 | i | i | i | i | -9.9* | 87.5* | 46.8*
c1ccc(-c2nnsc2-c2ccccc2)cc1 | i | i | i | i | i | . | .
N=c1c2c(-c3ccccc3)c(-c3ccccc3)oc2ncn1CCN1CCOCC1 | i | i | i | i | -8.96* | 58.5* | 83.8*
O=[N+]([O-])c1ccc(OCCCCCN2CCOCC2)cc1 | i | i | i | i | i | . | .
